Assay outcomes deposited in PubChem by several laboratories.
A selection: hits, their analogues and other compounds. The true share with any hit is near 1.8%.
PPC-1+TRAIL kill – compounds killing PPC-1 cancer cells with TRAIL present (potentiator screen, no TRAIL-free arm). PPC-1 cells + TRAIL, ATPLite viability luminescence. cell killing (% activity), % at 4 µM or 5 µM. actives 0.41% (n = 220,000). AID 1443;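 active = cell killing above 50% in the first pass at 4 µM, then a duplicate retest at 5 µM averaging 50% or more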;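 also: plate controls were cells with TRAIL plus DMSO for no effect and medium-only wells lacking cells for full effect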
STAT3 blocker – inhibitors of IL-6 induced STAT3 signaling. U3A cells, IL-6 STAT3-luciferase reporter, luminescence; host cell line lacks STAT1. inhibition, % at 5.5 µM. actives 0.89% (n = 190,000). AID 862;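 active = inhibition above the mean inhibition across all screened compounds plus 3 SD, cut at about 44% in these data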;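 also: 0% = DMSO only wells and 100% = 100 µM nifuroxazide control wells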
STAT3 act – STAT3 signaling activation; U3A cells, IL-6 STAT3-luciferase reporter, luminescence; 100% = signal with IL-6 EC80 alone; activation (% of control), % at 5.6 µM; actives 0.91% (n = 190,000); AID 871;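 active = activation above the screen-wide mean of compound activation plus 3 SD, cut at about 130% in these data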;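 also: 0% = background luminescence of wells with medium and substrate only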
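Material: STAT3-luciferase reporter U3A cells; Probe or stimulus: IL-6 (33 ng/mL); Incubation: compound pre-incubation 1 h before IL-6, then 6 h stimulation at 37 °C; Technique: luminescence from STAT3-driven luciferase reporter; Evaluation: % activation versus median of IL-6-stimulated wells; Controls: IL-6-only high control.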
STAT1 blocker – inhibitors of IFN-gamma induced STAT1 signaling. inhibition, % at 5.5 µM. actives 0.35% (n = 200,000). NIH 3T3 STAT1-luciferase reporter, luminescence;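 active = inhibition above a set limit, the mean inhibition across all tested compounds plus 3 SD, cut at about 34% in these data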;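 also: 0% = IFN-gamma with DMSO and 100% = IFN-gamma with 300 µM nifuroxazide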
TRAIL sens C8 – caspase-8 TRAIL sensitization; actives 1% (n = 360,000); NB7+C8 cells + TRAIL, ATPlite viability luminescence; inhibition (viability loss, TRAIL sensitization), % at 10 µM;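 active = compounds causing at least 50% loss of cell viability in the single-dose screen, relative to plate controls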
* marks the source's active call; other numbers are inactive results; nt = not tested or not shown.

SMILES	PPC-1+TRAIL kill	STAT3 blocker	STAT3 act	STAT1 blocker	TRAIL sens C8
Cc1ccc(NC(=O)Cn2ncc(Cl)c(Cl)c2=O)cc1S(=O)(=O)N1CCCCC1	nt	nt	nt	nt	79*
COc1ccccc1NC(=O)c1ccc(CS(=O)(=O)c2ccc(C)cc2)cc1	11	28	83	0	6
CC1=C(C(=O)N(C(C)C)C(C)C)CC(CC(=O)NCC2CCCCC2)C(=O)N1Cc1ccc(C(C)(C)C)cc1 (stereo not given)	nt	nt	nt	nt	9
Cc1ccc(NC2=C(Cl)C(=O)c3ccccc3C2=O)cc1	22	-7	108	6	48
O=c1/c(=C/c2ccccn2)sc2nc3ccccc3n12	22	-13	116	-92	54*
CCOC(=O)c1ccccc1NC(=O)C1CCCO1 (stereo not given)	nt	nt	nt	nt	-7
O=C(Nc1nc(-c2ccccn2)cs1)c1ccc2c(c1)OCCO2	49	nt	nt	-35	51*
COc1ccc2[nH]c3c(N4CCc5ccccc5C4)ncnc3c2c1	44	nt	nt	nt	43
O=C(Nc1ccc(Cl)cc1)Nc1cccc(C(=O)O)c1	27	99*	18	88*	65*
C/C=C/c1ccc(OCCCNC2CCCC2)c(OC)c1	34	-3	104	9	54*
COc1cccc(C2c3[nH]c4ccccc4c3CCN2Cc2cccn2-c2ncccn2)c1 (stereo not given)	20	-31	133*	-1	2
COc1cc(/C=N/NC(=S)Nc2cccc(C(=O)O)c2)ccc1O	27	97*	16	71*	35
Cc1ccccc1Oc1cc(-n2ncc(Cl)c(Cl)c2=O)ncn1	18	-5	103	-5	97*
COc1ccc(NC(=O)c2ccc(NCC3CCCO3)c([N+](=O)[O-])c2)cc1 (stereo not given)	nt	21	86	1	-2
CSc1nc(O)c(C(c2ccc(O)cc2)c2c(O)nc(SC)[nH]c2=O)c(=O)[nH]1	nt	nt	nt	nt	-5
COc1ccc(-c2cc(C(=O)N3CCOCC3)no2)cc1	nt	nt	nt	nt	51*
CCOC(=O)C1=C(CSc2nc(-c3ccccc3)ccc2C#N)OC(N)=C(C#N)C1c1ccccc1 (stereo not given)	4	-6	102	-3	2
CCc1ccc(NC(=O)Nc2cccs2)cc1	1	35	73	-37	54*
CC(=NNc1nc2ccccc2s1)c1ncccn1	nt	nt	nt	nt	23
O=C/C(=C\Nc1ccc(S(=O)(=O)CCO)cc1)c1nc2cc(Cl)ccc2o1	1	-6	106	-11	-7
CCc1ccc(-n2cc(-c3ccc(F)cc3)[n+]3c2SCCC3)cc1	38	30	76	30	40
CCc1ccccc1C1C(=O)c2ccccc2C1=O	nt	nt	nt	nt	48*
COCCCNC(=S)Nc1cccc(SC)c1	24	nt	nt	nt	-1
c1ccc(CN2CCC3CC2c2ccc(N4CCOCC4)cc23)cc1 (stereo not given)	nt	nt	nt	nt	-5
Nc1nc2sc3c(c2cc1C(=O)NCC(=O)O)CCCC3	nt	nt	nt	nt	52*
SMILES	PPC-1+TRAIL kill	STAT3 blocker	STAT3 act	STAT1 blocker	TRAIL sens C8
Cc1ccc(NC(=O)c2sc3nc(CCl)[nH]c(=O)c3c2C)c(C)c1	24	-7	107	-32	55*
Cc1cccc(-c2cc3nc(-c4ccccc4)cc(=O)n3[nH]2)c1	nt	nt	nt	nt	44*
Cc1ccc(-c2nnc(-c3ccccc3Br)o2)cc1	nt	nt	nt	nt	58*
COc1cc(OC)c(NC2=CC(=O)C(=O)c3ccccc32)cc1Cl	nt	nt	nt	nt	96*
COc1ccc(OC)c(CNS(=O)(=O)c2cn(C)cn2)c1	nt	nt	nt	nt	-5
O=C1CC(c2ccc3c(c2)OCCO3)Oc2ccc([N+](=O)[O-])cc21 (stereo not given)	nt	nt	nt	nt	64*
Nc1ccc2nc(-c3ccccc3)[nH]c2c1	38	-9	109	-34	26
COc1ccc(-c2cc(C(=O)N/N=C/c3sccc3C)c3ccccc3n2)c(OC)c1	6	-44	135*	-8	24
O=C(NCc1ccc(F)cc1)c1cnc2sccn2c1=O	-8	nt	nt	nt	-11
CN(C)c1cccc(C(=O)Nc2nc3ccccc3[nH]2)c1	nt	nt	nt	nt	83*
CCCCCNC(=O)C1C(=O)Nc2ccccc2C(=O)N1c1c(C)cccc1C (stereo not given)	nt	nt	nt	nt	8
C[C@H](O)[C@@H]1C(=O)N2CCc3ccc(-c4ccccc4)cc3[C@@H]2C[C@@H]1N(C)C(=O)c1ccco1	nt	nt	nt	nt	-1
CSc1nc(NCCN(C)C)c2sc3nc(-c4ccco4)c4c(c3c2n1)CCC4	nt	nt	nt	nt	83*
c1ccc(OCc2nc3ccccc3[nH]2)cc1	24	11	94	-31	14
Cc1ccc(C2=NN(C(=O)CCl)C(c3cccs3)C2)o1 (stereo not given)	-7	0	95	11	95*
Cc1oc2c(c1C(=O)c1ccccc1)C(=O)C(=O)c1ccccc1-2	17	24	82	1	97*
CC(C)c1ccc(NC(=O)CSc2ncccc2C(=O)Oc2cccc([N+](=O)[O-])c2)cc1	28	-2	105	-16	67*
O=C(Nc1ccc(CN2CCOCC2)cc1)c1cc2ccccc2o1	28	20	87	-36	43
COc1ccc(CNn2cnnc2)c(O)c1	nt	nt	nt	nt	4
CN(C)c1ccc(NC(=O)c2cccc(C(=O)Nc3ccc(N(C)C)cc3)n2)cc1	34	7	97	-21	53*
CCOc1ccc(S(=O)(=O)NC2CCCC2)cc1C	nt	nt	nt	nt	4
O=C(c1cc2ccccc2[nH]1)N1CCOCC1	6	-39	135*	2	-1
O=C(N/N=C\c1ccc(-c2ccccc2[N+](=O)[O-])o1)C1COc2ccccc2O1 (stereo not given)	15	-46	133*	5	-11
Cc1ccc(S(=O)(=O)N2C[C@H]3N(C(=O)OC(C)C)N(C(=O)OC(C)C)C[C@H](OC(=O)NCc4ccco4)[C@@]3(O)C2)cc1	nt	nt	nt	nt	-25
CC(C)c1ccc(N=C2N=C(N)c3ccccc32)cc1	40	nt	nt	nt	57*
SMILES	PPC-1+TRAIL kill	STAT3 blocker	STAT3 act	STAT1 blocker	TRAIL sens C8
CNC(=O)c1c(NC(=O)c2ccc(N3C(=O)CCC3=O)cc2)sc2c1CCC(C)C2 (stereo not given)	nt	nt	nt	nt	-5
CCCCOc1ccc(-c2nc(=S)[nH][nH]2)cc1	16	0	101	2	61*
Cc1ccc(Nc2nnc(SCC(=O)NC3CC3)s2)cc1	nt	nt	nt	nt	-4
CCCCN(C(=O)c1cc(Cl)nc2ccccc12)c1c(N)n(Cc2ccccc2)c(=O)[nH]c1=O	nt	nt	nt	nt	-16
Cc1cc(-c2ccccc2)nc(N/N=C/c2ccc(O)cc2)n1	nt	nt	nt	nt	77*
CCCOc1cccc(C(=O)Nc2ccc3c(c2)OCCO3)c1	nt	nt	nt	nt	52*
c1ccc(Cc2nn3c(COc4ccccc4)nnc3s2)cc1	-11	-34	134*	-9	-22
